Reference: ChEMBL document CHEMBL2375304, “Synthesis and anticancer activity of novel 2-pyridyl hexahyrocyclooctathieno[2,3-d]pyrimidine derivatives” (2013)

Key:
Type in all cases: functional
NCI-H23 [1] = experiment: Growth inhibition of human NCI-H23 cells at 10^-5 M after 48 hrs by Sulforhodamine B assay relative to control; conditions: NCI-H23, 48 h, read-out: GI
Outline: (§1)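 Single-dose primary screen at 10⁻⁵ M across 49 lines. Cells were plated 24 h beforehand, with a TCA-fixed time-zero plate, then exposed 48 h at 37 °C, 5% CO2. Cells were fixed with cold TCA, stained with SRB and read at 515 nm. Percent growth was calculated against time-zero and untreated-control absorbances.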

HT-29 = experiment: Growth inhibition of human HT-29 cells at 10^-5 M after 48 hrs by Sulforhodamine B assay relative to control; conditions: HT-29, 48 h, read-out: GI
Outline: (§2)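 Single-dose screen at 10⁻⁵ M. Cells are preincubated 24 h at 37 °C in 5% CO2, then exposed to the compound, diluted from a DMSO stock into medium with gentamicin, for 48 h. Adherent cells are fixed with cold TCA (final 10%) and suspension cells with TCA (final 16%). Cells are stained with 0.4% SRB in 1% acetic acid and bound dye is read at 515 nm. Percent growth inhibition is taken against control wells and time-zero plates.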

K562 [2] = experiment: Growth inhibition of human K562 cells at 10^-5 M after 48 hrs by Sulforhodamine B assay relative to control; conditions: K562, 48 h, read-out: GI; outline: as §2
DU-145 = experiment: Growth inhibition of human DU145 cells at 10^-5 M after 48 hrs by Sulforhodamine B assay relative to control; conditions: DU-145, 48 h, read-out: GI; outline: as §2
HL-60(TB) = experiment: Growth inhibition of human HL-60(TB) cells at 10^-5 M after 48 hrs by Sulforhodamine B assay relative to control; conditions: HL-60, 48 h, read-out: GI
Outline: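 First-stage single-dose screen at 10⁻⁵ M. Cells pre-incubated 24 h at 37 °C, 5% CO2, then exposed to drug for 48 h. Settled cells fixed with TCA (final 16%), SRB-stained and read at 515 nm. Percentage growth inhibition is derived from treated, untreated control and time-zero absorbances.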

SK-MEL-28 [3] = experiment: Growth inhibition of human SK-MEL-28 cells at 10^-5 M after 48 hrs by Sulforhodamine B assay relative to control; conditions: SK-MEL-28, 48 h, read-out: GI; outline: as §1
SF-539 = experiment: Growth inhibition of human SF539 cells at 10^-5 M after 48 hrs by Sulforhodamine B assay relative to control; conditions: SF-539, 48 h, read-out: GI; outline: as §1
[4] = Growth inhibition of human HCC2998 cells at 10^-5 M after 48 hrs by Sulforhodamine B assay relative to control; conditions: HCC 2998, 48 h, read-out: GI; outline: as §2
OVCAR-3 = experiment: Growth inhibition of human OVCAR3 cells at 10^-5 M after 48 hrs by Sulforhodamine B assay relative to control; conditions: OVCAR-3, 48 h, read-out: GI; outline: as §1
786-0 [5] = experiment: Growth inhibition of human 786-0 cells at 10^-5 M after 48 hrs by Sulforhodamine B assay relative to control; conditions: 786-0, 48 h, read-out: GI; outline: as §2
Malme-3M = experiment: Growth inhibition of human MALME-3M cells at 10^-5 M after 48 hrs by Sulforhodamine B assay relative to control; conditions: read-out: GI; outline: as §2
PC-3 = experiment: Growth inhibition of human PC3 cells at 10^-5 M after 48 hrs by Sulforhodamine B assay relative to control; conditions: PC-3, 48 h, read-out: GI; outline: as §1
M14 = experiment: Growth inhibition of human M14 cells at 10^-5 M after 48 hrs by Sulforhodamine B assay relative to control; conditions: M14, 48 h, read-out: GI; outline: as §2
A549 = experiment: Growth inhibition of human A549/ATCC cells after 48 hrs by Sulforhodamine B assay; conditions: A549, 48 h
Outline: (§3)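 Five-concentration SRB assay using 10-fold or ½-log serial dilutions from a DMSO stock. Exposure is 48 h at 37 °C in 5% CO2 after 24 h preincubation. TCA fixation is followed by SRB staining and a reading at 515 nm. Percentage growth is computed from time-zero, control and treated absorbances. GI50 is the concentration where [(Ti−Tz)/(C−Tz)]×100 = 50, read from the plot against log concentration.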

K562 [6] = experiment: Growth inhibition of human K562 cells after 48 hrs by Sulforhodamine B assay; conditions: K562, 48 h; outline: as §3
MOLT-4 = experiment: Growth inhibition of human MOLT4 cells after 48 hrs by Sulforhodamine B assay; conditions: MOLT-4, 48 h
Outline: (§4)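 Cells were preincubated 24 h at 37 °C, 5% CO2, and a time-zero plate was TCA-fixed. Five concentrations were made by serial dilution from a DMSO stock (400-fold the top concentration) and incubated 48 h. Adherent cells were fixed with 10% final TCA and suspension cells with 16%. Plates were stained with 0.4% SRB and read at 515 nm. GI50 is the concentration giving 50% reduction in net protein increase versus control.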

Hs-578T = experiment: Growth inhibition of human Hs578T cells after 48 hrs by Sulforhodamine B assay; outline: as §3
COLO 205 = experiment: Growth inhibition of human COLO205 cells after 48 hrs by Sulforhodamine B assay; conditions: COLO 205, 48 h; outline: as §3
SK-MEL-28 [7] = experiment: Growth inhibition of human SK-MEL-28 cells after 48 hrs by Sulforhodamine B assay; conditions: SK-MEL-28, 48 h; outline: as §4
NCI-H23 [8] = experiment: Growth inhibition of human NCI-H23 cells after 48 hrs by Sulforhodamine B assay; conditions: NCI-H23, 48 h; outline: as §4
786-0 [9] = experiment: Growth inhibition of human 786-0 cells after 48 hrs by Sulforhodamine B assay; conditions: 786-0, 48 h; outline: as §3
SW-620 = experiment: Growth inhibition of human SW620 cells after 48 hrs by Sulforhodamine B assay; conditions: SW-620, 48 h; outline: as §4
UACC-62 = experiment: Growth inhibition of human UACC62 cells after 48 hrs by Sulforhodamine B assay; conditions: UACC-62, 48 h
Outline: (§5)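 Five-concentration stage in the […]-cell-line panel, using 10-fold or ½-log serial dilutions made from a DMSO stock (400-fold). Cells were preincubated 24 h at 37 °C, then drug-exposed 48 h. A time-zero plate was fixed with TCA at dosing, adherent cells were fixed with cold TCA (10% final), and protein was stained with SRB, absorbance 515 nm. GI50 was where [(Ti−Tz)/(C−Tz)]×100 = 50, from the percent growth vs log concentration plot, expressed as log10 GI50.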

SNB-75 = experiment: Growth inhibition of human SNB75 cells after 48 hrs by Sulforhodamine B assay; conditions: SNB-75, 48 h; outline: as §4
NCI-H460 = experiment: Growth inhibition of human NCI-H460 cells after 48 hrs by Sulforhodamine B assay; conditions: NCI-H460, 48 h; outline: as §4
UO-31 = experiment: Growth inhibition of human UO31 cells after 48 hrs by Sulforhodamine B assay; conditions: UO-31, 48 h; outline: as §5
HOP-62 = experiment: Growth inhibition of human HOP62 cells after 48 hrs by Sulforhodamine B assay; conditions: HOP-62, 48 h; outline: as §3
CCRF-CEM = experiment: Growth inhibition of human CCRF-CEM cells at 10^-5 M after 48 hrs by Sulforhodamine B assay relative to control; conditions: read-out: GI; outline: as §2

Row | SMILES | inhibition of growth at 10 µM (NCI-H23 [1]) [%] | inhibition of growth at 10 µM (HT-29) [%] | inhibition of growth at 10 µM (K562 [2]) [%] | inhibition of growth at 10 µM (DU-145) [%] | inhibition of growth at 10 µM (HL-60(TB)) [%] | inhibition of growth at 10 µM (SK-MEL-28 [3]) [%] | inhibition of growth at 10 µM (SF-539) [%] | inhibition of growth at 10 µM [4] [%] | inhibition of growth at 10 µM (OVCAR-3) [%] | inhibition of growth at 10 µM (786-0 [5]) [%] | inhibition of growth at 10 µM (Malme-3M) [%] | inhibition of growth at 10 µM (PC-3) [%] | inhibition of growth at 10 µM (M14) [%] | GI50 (A549) [µM] | GI50 (K562 [6]) [µM] | GI50 (MOLT-4) [µM] | GI50 (Hs-578T) [µM] | GI50 (COLO 205) [µM] | GI50 (SK-MEL-28 [7]) [µM] | GI50 (NCI-H23 [8]) [µM] | further results
1 | COc1ccc(N2CCN(c3nc(-c4ccncc4)nc4sc5c(c34)CCCCCC5)CC2)cc1 | 17.3 | 23.4 | 23.2 | 2.73 | 15.2 | -5.27 | 7.87 | -11.5 | 9.75 | 11.1 | -7.69 | 44.5 | -0.58 | – | – | – | – | – | – | – | –
2 | COc1ccc(N2CCN(c3nc(-c4ccccn4)nc4sc5c(c34)CCCCCC5)CC2)cc1 | – | – | – | – | – | – | – | – | – | – | – | – | – | 3.24 | 4.17 | 3.24 | 57.5 | 5.62 | > 100 | 17 | GI50 (786-0 [9]): 8.51 µM; GI50 (SW-620): 5.13 µM; GI50 (UACC-62): 6.92 µM; GI50 (SNB-75): 26.3 µM; GI50 (NCI-H460): 4.68 µM; GI50 (UO-31): 3.31 µM; GI50 (HOP-62): 11.5 µM
3 | c1ccc(N2CCN(c3nc(-c4ccncc4)nc4sc5c(c34)CCCCCC5)CC2)cc1 | 1.33 | 12.8 | 7.55 | -4.95 | 2.53 | -15 | 1.14 | -14 | 7.59 | 1.77 | -6.19 | 5.9 | -8.43 | – | – | – | – | – | – | – | –
4 | c1ccc(N2CCN(c3nc(-c4ccccn4)nc4sc5c(c34)CCCCCC5)CC2)cc1 | 37 | 42 | 79.2 | 21.1 | – | 7.85 | 12.6 | 13.7 | 27 | 10.7 | 7.96 | 54 | 27.1 | – | – | – | – | – | – | – | inhibition of growth at 10 µM (CCRF-CEM): 31%
5 | CN1CCN(c2nc(-c3ccncc3)nc3sc4c(c23)CCCCCC4)CC1 | – | – | – | – | – | – | – | – | – | – | – | – | – | 11.5 | 3.55 | 3.8 | 2.29 | 4.9 | 12.6 | 11.5 | GI50 (786-0 [9]): 4.79 µM; GI50 (SW-620): 12 µM; GI50 (UACC-62): 11 µM; GI50 (SNB-75): 1.38 µM; GI50 (NCI-H460): 13.5 µM; GI50 (UO-31): 1.58 µM; GI50 (HOP-62): 6.46 µM
6 | c1cc(-c2nc(N3CCOCC3)c3c4c(sc3n2)CCCCCC4)ccn1 | 8.29 | 17.6 | 29.3 | 1.4 | 24.6 | -7.03 | 15.8 | -8.59 | 15.4 | 32.9 | -1.71 | 35.4 | -15.4 | – | – | – | – | – | – | – | inhibition of growth at 10 µM (CCRF-CEM): 2.07%
